Experiments:
[1] = system: TSU human bladder cancer cells; assay: Clonal survival assay, PSMA-negative TSU cells, 72-hour exposure; type: cell-based; conditions: human cancer cell lines (Fig. 3A: TSU)
Method in brief: (§1)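 Clonal survival assays used PSMA-negative TSU bladder and PSMA-positive LNCaP prostate cancer cells exposed to test compounds for 72 hours. IC50 was the concentration inhibiting proliferation by 50%. Assays were run in triplicate and reported as mean ± SE.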

TSU cells = assay: Intracellular free calcium in fura-2-loaded TSU cells; type: cell-based, human; conditions: PSMA-nonproducing TSU cells
[2] = Biodistribution in CWR22R-H-bearing castrated mice; type: in vivo, mouse
Method in brief: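 Castrated mice carried CWR22R-H tumours started s.c. from 10 mg minced tumour in Matrigel. Five mice received one 56 mg/kg dose of test compound. Tumour, liver, kidney, skeletal muscle and brain were harvested 5 days later. Test compound and its PSMA cleavage products were measured in tissue by LC-MS. Tumour levels were compared with other tissues by Student's t test.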

[3] = Biodistribution in MCF-7 tumor-bearing mice; type: in vivo, mouse
[4] = system: LNCaP human prostate cancer cells; assay: Clonal survival assay, PSMA-positive LNCaP cells, 72-hour exposure; type: cell-based; conditions: human cancer cell lines (Fig. 3A: LNCaP)
Method in brief: as §1

SERCA pump [5] = molecular target: T1, SERCA pump (Oryctolagus cuniculus, UniProt P04191); assay: Intrinsic fluorescence binding competition on SERCA; conditions: intrinsic fluorescent studies
SERCA pump [6] = molecular target: T1, SERCA pump; assay: SERCA pump assay with skeletal muscle microsomes; type: biochemical, rabbit; conditions: broken cell microsomal studies
[7] = Body weight of xenograft-bearing mice; type: in vivo, mouse; conditions: 56 mg/kg × 3, by 5 to 7 days after therapy, baseline by days 14 to 21
[8] = system: MCF-7 human breast cancer xenografts; assay: MCF-7 xenograft efficacy in female nude mice; type: in vivo, mouse; conditions: for T/C ratio: day 21
Method in brief: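 Female nude mice with s.c. estrogen pellets carried flank tumours from 2 × 10^6 MCF-7 cells. Mice received one, two or three daily doses of 56 mg/kg test compound. Tumour volume and body weight were followed against untreated controls by Student's t test. Xenografts had histology 6 days after two doses. ER was stained with an ERα mAb. T/C was treated-to-control tumour volume.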

[9] = system: CWR22R-H human prostate cancer xenografts; assay: CWR22R-H xenograft efficacy in castrated mice; type: in vivo, mouse; conditions: single 3-day course, 56 mg/kg × 3, out to ≥30 days
Method in brief: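 Castrated mice had CWR22R-H xenografts from s.c. minced tumour (10 mg) in Matrigel. Three consecutive daily i.v. doses of 56 mg/kg were given on days 0, 1 and 2. Tumour volume was followed for ≥30 days against untreated controls by Student's t test. Body weight was recorded.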

[10] = Stability to hydrolysis in human plasma; type: in vitro ADME
[11] = GLP toxicology in cynomolgus monkey; type: in vivo
Method in brief: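 Toxicology was done in cynomolgus monkeys of both sexes at 10 mg/kg, with vehicle-treated controls. Necropsy was on day 33 and examined lymph nodes, spleen and thymus histologically. Splenic/body weight and thymus/body weight ratios were compared with vehicle animals, three per sex.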

other purified proteases = assay: Hydrolysis by other purified proteases; type: biochemical; conditions: equimolar concentrations of other proteases
[12] = Phase 1 clinical trial pharmacokinetics; type: in vivo, human
Method in brief: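 Eighteen advanced cancer patients in a phase 1 dose-escalation trial received a 1-hour i.v. infusion at 1.2 to 40 mg/m2. Serum concentrations were followed over 24 hours. Analysis was noncompartmental. AUC0–∞ used the linear trapezoidal method and t1/2 the log-linear terminal slope. Dose proportionality was assessed from AUC across doses.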

[13] = system: LNCaP human prostate cancer xenografts; assay: LNCaP xenograft efficacy in intact mice; type: in vivo, mouse; conditions: for treated-to-control tumor volume (T/C) ratio: maximally tolerated dose × 3
Method in brief: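 Six-week-old male nude mice were inoculated in the flank with 2 × 10^6 LNCaP cells in Matrigel. Test compound was given i.v. at 56 mg/kg on days 0, 1 and 2. The docetaxel comparator was dosed on days 0, 2 and 5. Tumour volume was followed for 30 days against untreated mice by Student's t test. T/C was the treated-to-control tumour volume ratio.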

[14] = Single-dose pharmacokinetics in BALB/c mice; type: in vivo, mouse; conditions: single dose of 67 mg/kg
Method in brief: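 Wild-type BALB/c mice received a single i.v. dose of 67 mg/kg. Groups of three mice were sampled at time points over 24 hours. Plasma test compound and its 12ADTβAsp cleavage product were quantified by LC-MS/MS. Analysis was noncompartmental, with a semilog regression trend line.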

[15] = Pharmacokinetics in monkey toxicological studies; type: in vivo; conditions: serum, intravenous
Method in brief: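 Male and female monkeys received a single 1-hour treatment at 1 to 10 mg/kg. Serum levels of test compound were followed over 24 hours. Analysis was noncompartmental. Terminal half-life came from the terminal slope of a log-linear concentration–time plot.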

Fc-PSMA = Fc-PSMA (Homo sapiens, UniProt Q04609); assay: PSMA prodrug hydrolysis with Fc-PSMA; type: biochemical; conditions: incubation with Fc-PSMA
Method in brief: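 Enzyme activity was confirmed beforehand by 3H-NAAG hydrolysis. Aliquots taken over time were analysed by HPLC with 0.1% TFA in water and acetonitrile, 40–100% B over 25 min. Products were identified by co-elution and confirmed by MS. Human plasma and other purified proteases at equimolar level were also tested.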

LNCaP cells = assay: Growth inhibition of LNCaP cells with or without PSMA inhibitor PMPA; type: cell-based, human; conditions: 48-hour exposure, PMPA 10 μM
[16] = system: TSU human bladder cancer xenografts; assay: TSU xenograft efficacy; type: in vivo, mouse; conditions: more intensive treatment schedule
[17] = Dose-finding / maximum tolerated dose in mice; type: in vivo, mouse; conditions: for maximally tolerated dose: × 3 doses
GLP toxicology in rat = type: in vivo
[18] = system: MDA-PCa2b human prostate cancer xenografts; assay: MDA-PCa2b xenograft efficacy in intact mice; type: in vivo, mouse
Method in brief: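 Six-week-old male nude mice carried flank MDA-PCa2b tumours from 2 × 10^6 cells in Matrigel. Test compound was given i.v. at 56 mg/kg on 3 consecutive days. Tumour volume was followed for ≥30 days against untreated controls by Student's t test. Tumours harvested 4 days after the last dose had H&E staining and nuclear AR immunostaining with rabbit polyclonal anti-AR antibody.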

[19] = system: PC-3 human prostate cancer cells; assay: Clonal survival of PC-3 cells after repeated exposure; type: cell-based; conditions: 11 cycles of repeat exposure and clonal expansion, 500 nM
[20] = BALB/c mice; cited from earlier work
[21] = MCF-7, 5 days after single dose of G202 56 mg/kg

T1 sequence (P04191 whole entry): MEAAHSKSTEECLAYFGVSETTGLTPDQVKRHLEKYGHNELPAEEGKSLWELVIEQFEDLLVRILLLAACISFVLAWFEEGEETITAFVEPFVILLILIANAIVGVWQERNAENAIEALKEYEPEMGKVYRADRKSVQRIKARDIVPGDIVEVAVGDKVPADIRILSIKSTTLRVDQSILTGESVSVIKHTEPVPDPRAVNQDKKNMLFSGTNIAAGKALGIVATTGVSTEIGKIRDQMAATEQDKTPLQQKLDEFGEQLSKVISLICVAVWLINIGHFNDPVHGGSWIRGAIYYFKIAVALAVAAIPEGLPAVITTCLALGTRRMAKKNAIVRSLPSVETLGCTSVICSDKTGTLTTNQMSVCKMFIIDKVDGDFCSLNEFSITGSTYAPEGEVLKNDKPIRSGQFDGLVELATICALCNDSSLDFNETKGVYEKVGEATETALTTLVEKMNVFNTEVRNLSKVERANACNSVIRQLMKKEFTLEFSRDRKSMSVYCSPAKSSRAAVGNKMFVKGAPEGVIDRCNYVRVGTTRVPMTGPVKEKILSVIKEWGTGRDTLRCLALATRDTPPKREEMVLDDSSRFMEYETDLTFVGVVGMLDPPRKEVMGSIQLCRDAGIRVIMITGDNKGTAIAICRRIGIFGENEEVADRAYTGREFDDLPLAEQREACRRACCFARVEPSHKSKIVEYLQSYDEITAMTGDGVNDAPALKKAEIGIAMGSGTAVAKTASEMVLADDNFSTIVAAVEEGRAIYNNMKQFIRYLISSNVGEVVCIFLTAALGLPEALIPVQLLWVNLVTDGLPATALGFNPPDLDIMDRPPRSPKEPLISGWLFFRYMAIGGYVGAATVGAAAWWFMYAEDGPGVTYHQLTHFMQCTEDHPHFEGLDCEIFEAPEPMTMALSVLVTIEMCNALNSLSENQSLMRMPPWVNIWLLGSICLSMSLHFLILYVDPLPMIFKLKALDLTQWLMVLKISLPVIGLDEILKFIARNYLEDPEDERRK
Sequence of Fc-PSMA (Q04609 44-750 limits assumed): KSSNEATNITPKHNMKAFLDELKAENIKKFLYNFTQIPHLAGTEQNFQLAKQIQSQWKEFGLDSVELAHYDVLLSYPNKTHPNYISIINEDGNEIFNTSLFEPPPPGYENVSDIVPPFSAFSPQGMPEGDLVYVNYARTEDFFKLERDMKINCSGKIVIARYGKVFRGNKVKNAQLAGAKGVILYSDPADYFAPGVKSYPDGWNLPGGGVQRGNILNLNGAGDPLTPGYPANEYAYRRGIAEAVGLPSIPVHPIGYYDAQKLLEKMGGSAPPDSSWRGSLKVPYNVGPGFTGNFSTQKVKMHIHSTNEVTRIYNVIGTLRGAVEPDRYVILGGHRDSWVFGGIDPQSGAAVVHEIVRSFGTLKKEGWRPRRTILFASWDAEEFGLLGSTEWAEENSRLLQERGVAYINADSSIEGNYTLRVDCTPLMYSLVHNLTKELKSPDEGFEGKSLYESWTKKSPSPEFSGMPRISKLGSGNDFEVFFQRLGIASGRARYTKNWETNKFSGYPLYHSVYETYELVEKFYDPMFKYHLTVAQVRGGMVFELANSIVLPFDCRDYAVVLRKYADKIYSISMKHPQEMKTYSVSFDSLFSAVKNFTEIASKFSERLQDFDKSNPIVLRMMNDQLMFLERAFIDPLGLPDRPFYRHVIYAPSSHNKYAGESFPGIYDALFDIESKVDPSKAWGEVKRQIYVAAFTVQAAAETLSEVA

For C/C=C(/C)C(=O)O[C@H]1C(C)=C2[C@H]([C@@H]1OC(=O)CCCCCCC)[C@@](C)(OC(C)=O)C[C@H](OC(=O)CCCCCCCCCCCNC(=O)C[C@H](N)C(=O)O)[C@@]1(O)[C@H]2OC(=O)[C@@]1(C)O [12ADTβAsp], the “cytotoxic potency compared with TG” value [1] was “comparable to those of TG”, the “maximal elevation in intracellular Ca2+” value (TSU cells; 200 nM) was “up to 400 nM” and the “accumulation in tumor tissue” value ([2]; 5 days after single dose of G202 56 mg/kg, CWR22R-H tumor) was “micromolar levels”. The “fold higher amount in tumor tissue compared to normal brain” value ([2]; CWR22R-H, after G202 56 mg/kg) was 354 fold, the “fold higher amount in tumor tissue compared to normal kidney” value ([2]; CWR22R-H, after G202 56 mg/kg) was 15 fold and the “fold higher amount in tumors than in kidney” value [3, 21] was 3.5 fold. The “fold higher amount in tumors than in skeletal muscle” value [3, 21] was 1.6 fold, the “tumor concentration relative to that in CWR22R-H xenografts” value ([3]; MCF-7 versus CWR22R-H) was 1/10 and the “cytotoxic potency compared with TG” value [4] was “comparable to those of TG”. For the same compound, the “binding competition with cyclopiazonic acid (CPA)” value (SERCA pump [5]) was “competitively affect the binding of each other” and the “potency at inhibiting the SERCA pump compared with TG” value (SERCA pump [6]) was “as potent at inhibiting the SERCA pump in broken cell microsomal studies as was TG”.

In the case of C/C=C(/C)C(=O)O[C@H]1C(C)=C2[C@H]([C@@H]1OC(=O)CCCCCCC)[C@@](C)(OC(C)=O)C[C@H](OC(=O)CCCCCCCCCCCNC(=O)C[C@H](N)C(=O)N[C@@H](CCC(=O)N[C@@H](CCC(=O)N[C@@H](CCC(=O)N[C@@H](CCC(=O)O)C(=O)O)C(=O)O)C(=O)O)C(=O)O)[C@@]1(O)[C@H]2OC(=O)[C@@]1(C)O [G202, 12ADTβAsp-GluγGluγGluγGlu], the “maximum body weight loss” value [7] is reported as “about 15%”, the “T/C ratio at 3 weeks after treatment” value ([8]; MCF-7) is reported as 0.05 and the “effect on tumor growth” value ([8]; single dose 56 mg/kg on 1 day) is reported as “tumor growth delay”. The T/C ratio ([8]; three consecutive doses of 56 mg/kg) was 0.06 ± 0.005, the T/C ratio ([8]; two consecutive doses of 56 mg/kg) was 0.05 ± 0.006 and the “effect on tumor growth” value ([8]; two daily doses of 56 mg/kg, out to 30 days, all treated animals) was “sustained tumor regression”. The “estrogen receptor (ER) expression in tumors” value ([8]; two doses of 56 mg/kg, nadir 3 days after the last dose) was “down-regulation of the estrogen receptor”, the “increase in intracellular calcium” value (TSU cells; 5 mM (25-fold higher concentration)) was “no appreciable increase in intracellular calcium” and the antitumor effect [9] was “Significant antitumor effects”. For the same compound, the “amount detected in the brain” value ([2]; mouse biodistribution studies) was “low amounts”, the “stability to hydrolysis in human plasma” value [10] was “completely stable to hydrolysis in human plasma” and the “animals with lymphoid depletion of lymph nodes” value ([11]; 10 mg/kg) was “five of six”. The “animals with lymphoid depletion of spleen” value ([11]; 10 mg/kg) was “five of six”, the “increase of splenic ratio” value ([11]; female monkeys, 10 mg/kg) was 25% and the “decrease of splenic/body weight ratio versus vehicle” value ([11]; male monkeys, 10 mg/kg) was 44%. For the same compound, the “decrease of thymus/body weight ratio versus vehicle” value ([11]; male monkeys, 10 mg/kg) was 67%, the bone marrow toxicity ([11]; monkey toxicology studies) was “no bone marrow toxicity” and the brain pathology ([11]; six monkeys, three consecutive doses of 10 mg/kg) was “within normal limits”. The “hydrolysis by other purified proteases” value (other purified proteases) was “not appreciably hydrolyzed”, the “predicted increase of AUC for a doubling in dose” value ([12]; first six dose cohorts, 1.2 to 40 mg/m^2) was 2.23 fold and the “terminal half-life in patients relative to monkey” value ([12]; human versus monkey) was roughly 1.5 fold. The half-life ([12]; human, serum, intravenous) was 15.1 h, the “treated-to-control tumor volume (T/C) ratio” value [13] was 0.15 and the “average regression of xenografts” value ([13]; single 3-day course, 56 mg/kg × 3, over a 30-day period) was roughly 50%. The “fraction of dose converted in the circulation to 12ADTβAsp” value [14] was “Less than 1%”, the half-life [15] was 9.7 h and the “hydrolysis by PSMA” value (Fc-PSMA) was “efficiently hydrolyzed by PSMA”. For the same compound, the “growth inhibition of LNCaP cells on addition of PMPA” value (LNCaP cells) was “could be blocked”, the “T/C ratio at 3 weeks after treatment” value [16] was 0.32 and the bone marrow toxicity ([17]; mouse toxicology studies) was “no bone marrow toxicity”. The MTD ([17]; mouse, in vivo, iv) was 112 mg/kg, the “mortality of treated animals” value ([17]; up to three consecutive daily doses of 56 mg/kg (1 μmol/dose)) was less than 10% and the “maximally tolerated single intravenous dose” value ([17]; wild-type mice) was 2 μmol/dose. The “TG molar equivalents deliverable systemically compared to TG alone” value ([17]; without significant host toxicity) was greater than 150 fold, the maximally tolerated dose [17] was 1.0 µmol and the brain pathology (GLP toxicology in rat; rat pathological studies) was “lack of toxicity to the brain”. The renal toxicity (GLP toxicology in rat; rat toxicological studies) was “transient reversible renal toxicity”, the bone marrow toxicity (GLP toxicology in rat; rat toxicology studies) was “no bone marrow toxicity” and the “androgen receptor (AR) expression in tumors” value ([18]; 4 days after 56 mg/kg × 3) was “marked down-regulation of AR expression”. The antitumor effect ([18]; single 3-day course, 56 mg/kg × 3, out to ≥30 days) was “Significant antitumor effects”.

In the case of C/C=C(/C)C(=O)O[C@H]1C(C)=C2[C@H]([C@@H]1OC(=O)CCCCCCC)[C@@](C)(OC(C)=O)C[C@H](OC(=O)CCC)[C@@]1(O)[C@H]2OC(=O)[C@@]1(C)O [TG, thapsigargin], the “clonal survival after repeated exposure” value [19] is listed as “no change in clonal survival” and the “lethal dose for 100% of the test population (LD100)” value [20] is listed as 0.2 mg/kg.

With CC(=O)O[C@@]12CO[C@@H]1C[C@H](O)[C@@]1(C)C(=O)[C@H](O)C3=C(C)[C@@H](OC(=O)[C@H](O)[C@@H](NC(=O)OC(C)(C)C)c4ccccc4)C[C@@](O)([C@@H](OC(=O)c4ccccc4)[C@H]21)C3(C)C [docetaxel, reference compound] the “treated-to-control tumor volume (T/C) ratio” value [13] was 0.63 and the maximally tolerated dose [17] was 0.39 µmol.

Reference: article PMC3715055 (Science translational medicine, 2012)
